*1 amine or outer side, *2 acyl side, *3 side chain or, on linkers, in order; H or OH if unused. Where a SMILES comes first, the peptide text is derived from it. Bridges are numbered along the chain shown (N, C = ends). [ ]: non-standard residue; d: D form. The star is where a group is joined. Arg(ψCOCO) = N=C(N)NCCC[C@H](N[*:1])C(=O)C(=O)[*:2]; X1 = O=C(/C=C/[C@H](Cc1ccc(O)cc1)N[*:1])[*:2]; aIle = CC[C@@H](C)[C@H](N)C(=O)O; Dap = NC[C@H](N)C(=O)O; PhAc = O=C(Cc1ccccc1)*
Key:
[1] = target: Prothrombin (Homo sapiens, UniProt P00734); assay: Inhibition of human thrombin
How it was run: (§1)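 Purified enzyme, preincubated 10 min at 37 °C with a range of inhibitor concentrations. Substrate: 0.2 mM N-p-tosyl-Gly-Pro-Arg p-nitroanilide, in 0.1 M Tris pH 8.0 with 1 mM CaCl2, 1 mM MgCl2, 1 M glycerol and 0.1% Triton X. Then 30 min at 37 °C; absorbance read at 405 nm.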

[2] = Inhibition of human tryptase in human cultured mast cell lysate
How it was run: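 Tryptase source: lysate (detergent/hypotonic buffer) of umbilical cord blood-derived human mast cells, ≥12 weeks in culture with SCF and IL-6, 100% pure; 8 × 10³ cell equiv/mL lysate. Preincubated 10 min at 37 °C with varied inhibitor. Substrate: 0.2 mM tosyl-Gly-Pro-Arg-pNA, Tris pH 8.0 buffer; 30 min at 37 °C; A405.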

[3] = Inhibition of bovine trypsin; parameters: species or system Bos taurus; how it was run: as §1
[4] = Inhibition of mouse tryptase in mouse bone marrow mast cell lysate
How it was run: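 Lysate (detergent/hypotonic buffer) of CBA/J mouse femoral bone marrow cells cultured 5 weeks with mouse IL-3 (>99% mast cells), used at 8 × 10⁴ cell equiv/mL as tryptase source. 10 min 37 °C preincubation with varied inhibitor levels. Then 0.2 mM tosyl-Gly-Pro-Arg-pNA in Tris pH 8.0 buffer, 30 min 37 °C; absorbance at 405 nm.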

SMILES	IC50 [1] [µM]	IC50 [2] [µM]	IC50 [3] [µM]	IC50 [4] [µM]
CCC(C)CC(=O)N[C@@H](C)C(=O)N[C@H]1CNC(=O)/C=C/[C@H](Cc2ccc(O)c(O)c2)NC(=O)[C@H]([C@H](C)CC)NC(=O)C(=O)[C@H](CCCNC(=N)N)NC(=O)[C@@H]2CCCN2C1=O (some centres not stated) [CYCLOTHEONAMIDE E5]	0.0679	0.0847	0.0373	0.0541
CC[C@@H](C)[C@@H]1NC(=O)C(=O)[C@H](CCCNC(=N)N)NC(=O)[C@@H]2CCCN2C(=O)[C@@H](NC(=O)[C@H](C)NC(=O)Cc2ccccc2)CNC(=O)/C=C/[C@H](Cc2ccc(O)cc2)NC1=O [CYCLOTHEONAMIDE E] (PhAc-A[Dap]P[Arg(ψCOCO)][aIle][X1]; lactam 2-C)	0.0161	0.0069	0.0106	0.017
CCC(C)CC(=O)N[C@@H](C)C(=O)N[C@H]1CNC(=O)/C=C/[C@H](Cc2ccc(O)cc2)NC(=O)[C@H]([C@H](C)CC)NC(=O)C(=O)[C@H](CCCNC(=N)N)NC(=O)[C@@H]2CCCN2C1=O (some centres not stated) [CYCLOTHEONAMIDE E4]	0.0074	0.0051	0.0059	0.0065
